Source: PubChem BioAssay AID1556 (The Scripps Research Institute Molecular Screening Center, 2009)
Out of some 290,000 compounds screened, about 1,300 (0.45%) were called active. The sample holds actives, similar compounds and a random draw of the others, so the mix is not that of the screen.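 How the source made its calls: active means inhibition above the mean plus 3 SD of all compounds in the same screening run (cut at about 4.5% in these data); inactive means the rest.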

test system: metallo-beta-lactamase IMP-1 (Pseudomonas aeruginosa); test: inhibition of IMP-1 nitrocefin hydrolysis – biochemical, epi-absorbance readout, Pseudomonas aeruginosa enzyme, primary screen (AID 1556); conditions: purified IMP-1, nitrocefin hydrolysis, epi-absorbance fluorescence; at 5.6 µM; stronger effect = higher value;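 further: 0% = IMP-1 with DMSO and 100% = DMSO wells lacking enzyme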
How it was run: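 Material – recombinant IMP-1 enzyme, purified · Amount – IMP-1 0.2 nM before substrate addition · Medium – HEPES buffer pH 7.1 with ZnSO4 and Brij 35 · Timing – 25 °C, 15 min preincubation, 25 min reaction · Measured by – plate fluorescence quenching by hydrolysis product, ex 480/em 530 nm · Read-out – percent enzyme inhibition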

inhibition, inactive:
COc1ccc(NC(=O)CN2C(=O)COc3ccc(S(=O)(=O)N4CCOCC4)cc32)cc1 -3.61%
CC(=O)N1c2ccc(S(=O)(=O)N3CCC(C(=O)NCc4ccc(F)cc4)CC3)cc2CC1C (stereo unspecified) -3.57%
COc1ccc(CNC(=O)C(=O)NCC2OCCN2C(=O)c2ccc(OC)cc2)cc1 (stereo unspecified) -0.68%
Cc1ccc(S(=O)(=O)N2CCN=C2SCc2c(F)cccc2Cl)cc1 0.72%
CCOC(=O)CCc1c(C)c2ccc(OCc3nn[nH]n3)c(C)c2oc1=O -1.75%
CCCc1cc(=O)oc2c(C)c(OCC(=O)N3CCC(C(=O)O)CC3)ccc12 -2.1%
O=C(O)c1c(NC(=O)N2CCCC2)sc2c1CCCC2 -2.5%
CCn1c(SCC(=O)Nc2ccc(C)cc2)nc2nc3c(cc2c1=O)CCCC3 -2.99%
CCOC(=O)C1=C(c2ccccc2)NC(=O)NC1c1cc(OC)c(OC)cc1OC (stereo unspecified) -2.08%
CC(C)N(C(=O)Cn1cc(S(=O)(=O)CC(=O)N2CCOCC2)c2ccccc21)C(C)C 1.49%
Cc1cccc2c1cnn2C(=O)CCC(=O)NC1CCCCC1 -3.55%
CCCCC(=O)Nc1ccccc1N1CCN(c2ccc(F)cc2)CC1 -3.05%
COc1ccc(C(CC(=O)c2ccccc2)S(=O)(=O)c2ccccc2)cc1 (stereo unspecified) -1.87%
O=C1CC(Cc2ccccc2)C(=O)N1c1ccc(Cl)cn1 (stereo unspecified) -3.13%
Cc1cccc(NS(=O)(=O)c2ccc([N+](=O)[O-])cc2)n1 -1.07%
O=C(Nc1ccc(C(=O)N2CCCCC2)cc1)c1cccc([N+](=O)[O-])c1 -1.61%
O=C(CSc1nnnn1-c1ccc(O)cc1)N1N=C(c2ccc3ccccc3c2)CC1c1ccccc1 (stereo unspecified) -2.75%
CSc1ccc(S(=O)(=O)N2CCC(C(=O)NCc3ccncc3)CC2)cc1 -1.8%
CC(=O)c1cc2c(cc1NC(=O)Cn1nc(-c3ccc(F)cc3)ccc1=O)OCO2 -1%
O=C(Nc1cccc(F)c1)NC1CCCc2ccccc21 (stereo unspecified) -1.14%
COc1ccc(NC(=O)Cn2ncn3c(cc4ccccc43)c2=O)c(OC)c1OC -2.6%
N#Cc1cccc(CN2CCC(=O)N(CCO)CC2)c1 -1.5%
CC(NC(=O)COc1ccc(-c2ccccc2)cc1)C1CCCO1 (stereo unspecified) -0.53%
CCN(c1ccccc1)S(=O)(=O)c1cc2c(cc1C)n(C)c(=O)c(=O)n2C -1.34%
Cc1cc(C)c2cc(CN(Cc3cccs3)Cc3nnnn3CC3CCCO3)c(=O)[nH]c2c1 (stereo unspecified) -1.83%
Cc1nc(CN(C)C(=O)CC2C(=O)NCCN2Cc2ccc(F)cc2)cs1 (stereo unspecified) -2.3%
N#Cc1ccc(-c2nc3cc(C#N)c(C#N)cc3nc2-c2ccccc2)cc1C#N -3.53%
CCOC(=O)CCCNC(=O)COC(=O)/C=C/c1ccc2c(c1)OCO2 -0.37%
Cc1cc([N+](=O)[O-])ccc1NC(=O)c1ccc(NC(=O)C(C)C)cc1 -0.19%
COc1ccc2c(c1)c1nc3n(c(=O)c1n2CC(=O)Nc1ccccc1)CCS3 -0.04%
CCSc1nnc(SCC(=O)NNC(=O)c2ccccc2F)s1 -3.43%
O=C(Nc1ccc2nccnc2c1)c1ccco1 -1.29%
C[C@@H]1CC[C@@]2(OC1)O[C@H]1C[C@H]3[C@@H]4CC=C5C[C@@H](O)[C@H](O)C[C@]5(C)C4CC[C@]3(C)[C@H]1[C@@H]2C (stereo partly specified) -4.13%
COCc1c(C(=O)N/N=C\c2cccnc2)nnn1-c1nonc1N -2.01%
CN(C)c1ccnc2sc(C(=O)c3ccccc3)c(N)c12 -4.61%
Cc1ccccc1C(=O)NC(=S)Nc1ccc(N2CCN(C(=O)c3ccccc3)CC2)cc1 -0.21%
COc1ccc(/C=C(\C#N)c2c[nH]c3ccccc23)cc1 -0.02%
Cc1cc(C)c2c3c(sc2n1)C(c1ccccc1)C(C#N)=C(N)O3 (stereo unspecified) -3.3%
Cn1cccc1/C=C1\SC(=O)N(CC(=O)Nc2ccc(F)cc2)C1=O -1.78%
Cc1cccc2cc(CN(Cc3nnnn3Cc3ccccc3)C3CCCC3)c(=O)[nH]c12 -0.68%
O=C(CCS(=O)(=O)c1ccc(Br)cc1)NCCc1ccc(Cl)cc1 0.69%
O=C(Nc1ccccc1Cc1ccccc1)c1ccc2c(c1)SC1=NS(=O)(=O)CCN12 -3.52%
CCOC(=O)c1cc2cc3ccccc3cc2oc1=O 0.55%
COc1ccccc1-c1sc2ccccc2c1-c1ccc(C(C)=O)cc1 1.15%
O=C(Nc1ccccc1)c1ccco1 -3.16%
CCOC(=O)Nc1ccc2c(c1)N(C(=O)CCCl)c1ccccc1[S@]2=O -1.86%

inhibition, active:
COc1ccc2c(CC(=O)Nc3nnc(C4CC4)s3)coc2c1 68.4%
COC(=O)C1=C(C)NC2=C(C(=O)c3ccccc32)C1c1ccc(-c2ccc(C(=O)O)cc2)o1 (stereo unspecified) 21.7%
Cc1ccc(C(=O)O)cc1-c1ccc(/C=C2\SC(=O)N(CC(=O)Nc3ccc4c(c3)OCO4)C2=O)o1 8.27%
Cc1c(CCC(=O)O)c(=O)oc2c(C)c(OCc3ccccc3Cl)ccc12 11.5%
CCOc1ccc(NC(=O)N2CC=C(n3c(=O)[nH]c4ccccc43)CC2)cc1 6.24%
CCC(=C/c1sc2ccc3ccccc3c2[n+]1C)/C=C1\Sc2ccc3ccccc3c2N1C 17.3%
Nc1ccc2nc3c(=O)[nH]c(=S)[nH]c3nc2c1 26.7%
C[n+]1ccc(/C=C/c2c[nH]c3ccccc23)cc1 11.3%
C=CCNC(=S)/N=c1/ccccn1Cc1ccccc1 16.2%
N#CC1=C(N)Oc2c(sc3ccccc23)C1c1ccco1 (stereo unspecified) 5.37%
